Measured values reported in ChEMBL document CHEMBL4477170, “Tricyclic Acylphloroglucinols from Hypericum lanceolatum and Regioselective Synthesis of Selancins A and B” (J Nat Prod, 2016).
Active and inactive are the calls of the source. The rule behind the calls is not given here.

Key:
[1] = test system: PC-3; assay: Cytotoxicity against human PC3 cells assessed as cell growth inhibition at 10 uM by XTT assay; format: functional, cell-based
Outline: (§1)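 Modified XTT assay on HT-29 colon and PC-3 prostate cancer cell lines, measuring growth inhibition; isolated compounds tested up to 10 μM.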

[2] = test system: HT-29; assay: Cytotoxicity against human HT-29 cells assessed as cell growth inhibition at 10 uM by XTT assay; format: functional, cell-based; outline: as §1

| Structure (SMILES) | growth inhibition (GI) [1] | growth inhibition (GI) [2] |
| --- | --- | --- |
| CC(C)=CCC/C(C)=C/COc1cc(O)c2c(c1)C(=O)c1cc(C)cc(O)c1C2=O | inactive | inactive |
| CC[C@H](C)C(=O)c1c(O)c2c(c3c1OC(C)(C)C(O)C3)OC(C)(C)C=C2 (stereo partly drawn) | inactive | inactive |
| CC[C@H](C)C(=O)c1c(O)c2c(c3c1OC(C)(C)C=C3)OC(C)(C)[C@H](O)C2 | inactive | inactive |
| CC(C)C(=O)c1c(O)c2c(c3c1OC(C)(C)C=C3)OC(C)(C)C=C2 | inactive | inactive |
| CC[C@H](C)C(=O)c1c(O)c2c(c3c1OC(C)(C)C=C3)OC(C)(C)C=C2 | inactive | inactive |
| CC(C)C(=O)c1c(O)c2c(c3c1OC(C)(C)C=C3)OC(C)(C)[C@@H](O)C2=O | inactive | inactive |
| CC(C)C(=O)c1c(O)c2c(c3c1OC(C)(C)C(O)C3)OC(C)(C)C=C2 (stereo not drawn) | inactive | inactive |
| CC[C@H](C)C(=O)c1c(O)c2c(c3c1OC(C)(C)C=C3)OC(C)(C)[C@@H](O)C2=O | inactive | inactive |
| CC(C)C(=O)c1c(O)c2c(c3c1OC(C)(C)C=C3)OC(C)(C)[C@H](O)[C@@H]2O (relative stereo) | inactive | inactive |
